Screening results (PubChem)
M5 antag: human M5 muscarinic receptor antagonists, primary screen, CHO cells, Fluo-8 calcium fluorescence. inhibition, % at 3 µM. Muscarinic acetylcholine receptor M5 (Homo sapiens), P08912. hit rate 0.59% among 360,000. AID 624040, 2012. CHO-hM5 cells, ACh EC80;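 active = inhibition above a per-plate cutoff, the mean of that plate's test compounds plus 3 SD, cut at about 27% in these data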;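 note: 0% = acetylcholine EC80 with DMSO and 100% = DMSO without agonist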
M4 PAM: human M4 muscarinic receptor positive allosteric modulators, primary screen, CHO-K1 cells, Fluo-8 calcium fluorescence | activation, % at 3 µM | CHO-K1 hM4/Gqi5, ACh EC20; 0% = ACh EC20, 100% = maximal ACh | AID 624126, 2012 | hit rate 0.4% among 360,000 | Muscarinic acetylcholine receptor M4 (Homo sapiens), P08173;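 active = activation above its plate's cutoff, the mean activation of sample wells plus 3 SD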
Target sequence (P08173 whole entry, looked up): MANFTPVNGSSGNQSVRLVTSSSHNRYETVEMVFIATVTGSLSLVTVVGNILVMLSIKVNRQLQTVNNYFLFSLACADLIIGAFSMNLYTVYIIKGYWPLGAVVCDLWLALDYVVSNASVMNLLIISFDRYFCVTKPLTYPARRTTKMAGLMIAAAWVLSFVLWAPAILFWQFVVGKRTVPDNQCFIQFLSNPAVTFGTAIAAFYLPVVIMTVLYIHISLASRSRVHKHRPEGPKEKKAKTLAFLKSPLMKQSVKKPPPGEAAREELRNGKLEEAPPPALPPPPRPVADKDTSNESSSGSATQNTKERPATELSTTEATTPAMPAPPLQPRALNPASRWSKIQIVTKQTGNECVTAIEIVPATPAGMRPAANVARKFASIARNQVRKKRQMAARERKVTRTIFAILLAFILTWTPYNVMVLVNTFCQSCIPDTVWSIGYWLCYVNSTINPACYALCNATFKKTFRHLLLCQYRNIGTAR
M5 ag: human M5 muscarinic receptor agonists, primary screen, CHO-K1 cells, Fluo-8 calcium fluorescence; Muscarinic acetylcholine receptor M5 (Homo sapiens), P08912; CHO-K1 hM5 cells; 0% DMSO wells, 100% maximal acetylcholine response; activation, % at 3 µM; hit rate 0.19% among 360,000;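 active = activation above the run's mean over test compounds plus 3 SD, cut at about 23% in these data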;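 note: signal is peak over basal fluorescence ratio across the kinetic read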
M5 PAM: human M5 muscarinic receptor positive allosteric modulators, primary screen, CHO-K1 cells, Fluo-8 calcium fluorescence. Muscarinic acetylcholine receptor M5 (Homo sapiens), P08912. CHO-K1 hM5, ACh EC20 PAM; 0% = ACh EC20, 100% = ACh EC100. activation, % at 3 µM. hit rate 0.3% among 360,000;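 active = activation above the run cutoff, the mean activation of all test compounds plus 3 SD, cut at about 18% in these data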
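Probe or stimulus: acetylcholine, EC20 level; Assay system: human M5 receptor in CHO-K1 cells; Schedule: compound preincubation 140 s before EC20 acetylcholine addition; Technique: intracellular calcium via Fluo-8 fluorescence; Dosing: single-point, 3 µM nominal; Read-out basis: percent activation from peak-over-basal fluorescence ratio, scaled EC20-to-EC100 acetylcholine; Repeats: one well per compound, no replicates.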
CHRM4 agonist: human M4 muscarinic receptor agonists, primary screen, CHO-K1 cells, Fluo-8 calcium fluorescence; Muscarinic acetylcholine receptor M4 (Homo sapiens), P08173; activation, % at 3 µM; hit rate 0.14% among 360,000; CHO-K1 hM4/Gqi5; vehicle 0%, full acetylcholine response 100%;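 active = activation above the run mean over all test wells plus 3 SD, cut at about 32% in these data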;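 note: peak over basal fluorescence ratio per well then scaled between controls; 0% = DMSO wells and 100% = acetylcholine at EC100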
CHRM4 antagonist: human M4 muscarinic receptor antagonists, primary screen, CHO cells, Fluo-8 calcium fluorescence; Muscarinic acetylcholine receptor M4 (Homo sapiens), P08173; CHO-hM4 cells, ACh EC80; inhibition, % at 3 µM; hit rate 0.73% among 360,000; AID 624125, 2012;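 active = inhibition above its plate's cutoff, the mean inhibition of sample wells plus 3 SD, cut at about 27% in these data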;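 note: 0% = acetylcholine EC80 with DMSO and 100% = DMSO without agonist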
Numbers without * were called inactive. An excerpt weighted towards active compounds, which were near 1.8% of everything screened.

SMILES	M5 antag	M4 PAM	M5 ag	M5 PAM	CHRM4 agonist	CHRM4 antagonist
O=[N+]([O-])/C=C/c1cn(Cc2ccc(Cl)cc2)c2ccccc12	33*	-7	1	7	0	4
CCCCCc1nc2sc3c(c2c(=O)n1NC(=O)c1ccc([N+](=O)[O-])cc1)CC(C)(C)OC3	34*	-13	0	-16	9	3
Nc1cc(=O)[nH]c(SCc2ccc(Cl)cc2Cl)n1	30*	-5	11	-14	12	9
CC(=O)Nc1ccc2c(c1)OCCOCCOc1cc(NC(C)=O)ccc1OCCO2	-8	13	4	12	5	27*
Cc1cccc(OCC(=O)Oc2ccc(Cl)cc2)c1	2	9	0	4	3	-3
CCN(CC)CCOCCOC(=O)C1(c2ccccc2)CCCC1	96*	-17	-1	-19	2	91*
N#Cc1ccc2[nH]cc(C3c4cc(F)ccc4C=C(c4ccsc4)N3c3ccc(C#CCCO)cc3)c2c1 (centres undefined)	4	-15	-5	-9	2	41*
C[C@H]1CN([C@@H](C)CO)C(=O)Cc2cc(NS(=O)(=O)c3cccs3)ccc2O[C@H]1CN(C)S(=O)(=O)c1cn(C)cn1	1	-14	-5	-3	3	32*
COc1ccc(S(=O)(=O)N2CCN(C(=O)C3COc4ccccc4O3)CC2)cc1 (centres undefined)	14	-15	2	-15	8	32*
CC1(C(=O)NCc2ccccc2)Cc2c(-c3ccc4c(c3)OCO4)ccnc2O1 (centres undefined)	0	3	-2	-1	0	-10
CC1CN(C(=O)c2cc(-c3ccncc3)nc3ccccc23)CC(C)O1 (centres undefined)	-3	23*	-4	-4	2	-14
O=c1oc2cc(O)ccc2cc1S(=O)(=O)c1ccccc1	-12	0	-2	5	1	-13
O=C(NCCCN1CCOCC1)NC1CCCCC1	-10	16	-3	2	0	-12
Cc1ccc(NS(=O)(=O)c2c(C)[nH]c(C)c2C(=O)N2CCCCC2)cc1C	6	10	-5	-4	2	-14
CC(NC(=O)CCNS(=O)(=O)c1ccccc1)c1ccccc1 (centres undefined)	5	22*	-5	-1	0	10
Cc1ccc(S(=O)(=O)N2CCC(N3CCN(C)CC3)CC2)cc1Cl	25	-20	-8	-13	-1	28*
COCCOC(=O)c1c(N)n(CCCN2CCOCC2)c2nc3ccccc3nc12	-6	10	4	19*	1	10
Cn1c(=O)c2[nH]c(CCCCCCCCc3nc4ccccc4[nH]3)nc2n(C)c1=O	19	-10	-7	-36	14	30*
CCNC(=O)C1(C)CCCN1Cc1c(F)cccc1F (centres undefined)	-9	7	1	1	0	-3
CCOC(=O)C1(Cc2ccccc2)CCN(Cc2cccc(OC)c2O)CC1	-4	-5	3	2	7	-6
O=C(CSc1nc2ncc(Cl)cc2[nH]1)N1CCC(Cc2ccccc2)CC1	0	8	-3	2	1	-8
Cn1cc(CN2CCC(C(=O)NC(c3ccc(-c4ccccc4)cc3)c3cnccn3)CC2)c2ccccc21 (centres undefined)	11	-10	1	-3	29	28*
Cn1c(=O)c2[nH]c(-c3cccnc3)nc2n(C)c1=O	-13	31*	-3	0	1	-9
CC(NC(=O)Nc1ccc([N+](=O)[O-])cc1)C(c1ccccc1)N1CCOCC1 (centres undefined)	3	0	31*	-8	76*	-4
CCOC(=O)c1sc(NC(=O)Nc2ccc(Cl)cc2)cc1C	38*	-16	7	-27	17	33*
SMILES	M5 antag	M4 PAM	M5 ag	M5 PAM	CHRM4 agonist	CHRM4 antagonist
O=C(NCc1cccnc1)c1cccc(S(=O)(=O)N2CCCC2)c1	15	-1	-3	-3	0	5
Cc1cccc(C)c1NC(=O)CCS(=O)(=O)c1ccc(Br)cc1	8	-3	-3	-2	2	2
O=C(Nc1c2c(nn1-c1ccc(F)cc1)CS(=O)(=O)C2)c1ccc(Br)o1	17	-9	-5	-5	0	-13
Nc1nnn(CC(=O)N/N=C/c2cccc3ccccc23)n1	24	3	9	18*	1	5
O=C(O)C1CCCCC1C(=O)NCc1ccccc1 (centres undefined)	4	-3	0	-4	0	2
COCCn1c(=NC(=O)C2COc3ccccc3O2)sc2cc(S(N)(=O)=O)ccc21 (centres undefined)	4	-13	4	-9	13	2
O=c1ccc2ccc(O)cc2o1	4	-2	0	-4	0	5
CC1(C(=O)Nc2ccccc2)CCN1C(=O)Cc1ccc(-c2ccccc2)cc1 (centres undefined)	14	-5	5	-10	10	-3
CC(C)C(=O)N1CCN(c2ccccc2NC(=O)c2ccc3c(c2)OCCO3)CC1	8	-1	1	-14	1	13
CCN(CC)CCCOC(=O)C1(c2ccccc2)CCCC1	99*	-22	-11	-16	1	96*
Cc1csc2ncnc(N3CCN(C(=S)Nc4ccc(C(F)(F)F)cc4)CC3)c12	16	-10	-1	-28	12	8
On1nnc2c3ccccc3c3ccccc3c21	5	7	0	-3	2	-2
Cc1nn(CCC(=O)N2CCN(S(=O)(=O)c3ccccc3)CC2)c(C)c1C	8	-8	-4	3	0	5
Nc1ncc(Br)cc1S(=O)(=O)N1CCCCCC1	29*	-2	-8	-15	1	-2
NS(=O)(=O)c1ccc(NC(=O)C2C3C=CC(C3)C2C(=O)O)cc1 (centres undefined)	-10	10	4	18*	1	-6
COCCCNc1cc(C)nc2ccccc12	6	7	-8	3	2	-1
CCOC(=O)C1(Cc2ccc(OC)cc2)CCN(S(C)(=O)=O)CC1	8	1	2	-3	1	-5
CC(=O)c1c(C)nc2ccc([N+](=O)[O-])cc2c1-c1ccccc1	-2	14*	-8	6	2	-27
